The results in this text go back to ChEMBL document CHEMBL1629659, “Bronchopulmonary disposition of micafungin in healthy adult volunteers” (Antimicrob Agents Chemother, 2009).

For orientation: half-life means the time needed for the level to fall by half in the phase considered. A lower half-life goes with rapid decline. As a reminder, the Cmax is the maximum level reached in the sampled fluid or tissue. The AUC is concentration integrated over time. The low end stands for low exposure, the high end for high exposure. The Vd is the apparent volume that relates the amount in the body to the concentration in plasma or blood. Read a low Vd as little distribution into tissue. As a reminder, the clearance is a measure of how efficiently the substance is removed, as volume per time. High values mean efficient removal, low ones inefficient removal.

In data set [1] the test system is Aspergillus fumigatus. As to the kind of experiment: Antimicrobial activity against non-germinated Aspergillus fumigatus conidia. It counts as functional. To be noted: read-out: MEC.
A short description of data set [2]: Half life in healthy human plasma at 150 mg, iv […]. The class given is ADME, organism-based. A digest of the protocol: (§1)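 Fifteen healthy adults received micafungin 150 mg IV, infused over 1 h every 24 h, for three doses. Blood was drawn before the third dose, at end of infusion (1 h), and 4, 12 and 24 h after the third dose. Plasma levels were measured by validated HPLC (linear 0.05–25.0 μg/ml). Parameters came from noncompartmental analysis over the 24-h dosing interval.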

Data set [3] is described as follows: Cmax in healthy human plasma at 150 mg, iv […]. The class given is ADME, organism-based. On the set-up: dose 150 mg, route intravenous. A digest of the protocol:
as §1

A short description of data set [4]: AUC ( 0 to 24 hrs) in healthy human plasma at 150 mg, […]. The class given is ADME, organism-based. Set-up: dose 150 mg, time < 24 hr, route intravenous. To be noted: iv. A digest of the protocol:
as §1

Data set [5] in a line: Volume of distribution in healthy human plasma at 150 mg, iv […]. The class given is ADME, organism-based. A digest of the protocol:
as §1

Data set [6] is described as follows: Drug concentration in healthy human epithelial lining fluid at 150 mg, iv QD measured after 4 hrs of third postdose by urea dilution method. The following applies: read-out: Drug uptake.
Data set [7] is described as follows: Penetration ratio, ratio of AUC for human epithelial lining fluid to AUC for human plasma. It counts as ADME. To be noted: read-out: Ratio AUC. The gist of the method:
(§2)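 Penetration was expressed as composite AUC0-24 in ELF or alveolar cells (urea-dilution-corrected BAL data, trapezoidal rule) divided by plasma AUC0-24 (noncompartmental). Subjects received 150 mg IV daily for three doses.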

The nature of data set [8]: Drug concentration in Alveolar macrophage cells of healthy human at 150 mg, iv […] measured after 12 hrs of third postdose by urea dilution method. It counts as ADME, organism-based. To be noted: read-out: Drug uptake. The gist of the method: (§3)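 The first aspirate was discarded and the rest pooled. Cells were pelleted and lysed. Drug in BAL fluid and pellet was measured by HPLC. Urea in BAL and plasma was measured by colorimetric enzymatic assay. ELF and alveolar-cell levels were derived by urea dilution.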

Data set [9] in a line: Clearance at steady state in healthy human plasma at 150 mg, iv […]. It counts as ADME, organism-based. The gist of the method: as §1
The nature of data set [10]: Ratio of Cmax to MEC for Aspergillus. The class given is functional.
The nature of data set [11]: AUC ( 0 to 24 hrs) in Alveolar macrophage cells of healthy human at 150 mg, iv […]. It counts as ADME, organism-based. On the set-up: time < 24 hr, dose 150 mg, route intravenous. The gist of the method:
(§4)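 Steady-state ELF and alveolar-cell concentrations were derived by urea dilution from BAL, with one bronchoscopy per subject at 4, 12 or 24 h after the third 150 mg IV dose (five subjects per time). A composite AUC over 0–24 h was calculated across subjects by the trapezoidal rule.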

Data set [12] has as its system Plasma. Put plainly: Plasma concentration in healthy human at 150 mg, iv […] measured before third dose. To be noted: in vivo. It counts as ADME, organism-based. The gist of the method:
(§5)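 Healthy volunteers (n=15) were given 150 mg micafungin IV over 1 h every 24 h for three doses. Plasma was sampled before and after the third dose (0, 1, 4, 12, 24 h). Quantitation used modified, validated HPLC with a standard curve linear over 0.05–25.0 μg/ml. Interday CV was ≤11.3% and intraday CV <18%.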

The nature of data set [13]: Drug concentration in healthy human epithelial lining fluid at 150 mg, iv […] measured after 24 hrs of third postdose by urea dilution method. It counts as ADME, organism-based. The following applies: read-out: Drug uptake. The gist of the method:
as §3

A short description of data set [14]: AUC ( 0 to 24 hrs) in healthy human epithelial lining fluid at 150 mg, iv […]. It counts as ADME, organism-based. On the set-up: dose 150 mg, time < 24 hr, route intravenous. The gist of the method:
as §4

Data set [15] in a line: Penetration ratio, ratio of AUC for alveolar macrophage cells of healthy human to AUC for human plasma. It counts as ADME, cell-based. The following applies: read-out: Ratio AUC. The gist of the method: as §2
Data set [16] can be described thus: Drug concentration in Alveolar macrophage cells of healthy human at 150 mg, iv […] measured after 24 hrs of third postdose by urea dilution method. The class given is ADME, organism-based. The following applies: read-out: Drug uptake. The gist of the method:
as §3

Data set [17] can be described thus: Drug concentration in healthy human plasma at 150 mg, iv QD measured after 4 hrs of third postdose by high-pressure liquid chromatography method. The following applies: read-out: Drug uptake.
Data set [18] in a line: Drug concentration in healthy human epithelial lining fluid at 150 mg, iv QD measured after 12 hrs of third postdose by urea dilution method. To be noted: read-out: Drug uptake.
A short description of data set [19]: Plasma concentration in healthy human at 150 mg, iv […] measured after 24 hrs of third postdose. The class given is ADME, organism-based. The gist of the method:
as §5

The nature of data set [20]: Drug concentration in healthy human plasma at 150 mg, iv QD measured after 24 hrs of third postdose by high-pressure liquid chromatography method. The following applies: read-out: Drug uptake.
Data set [21] concerns Plasma. Put plainly: Plasma protein binding in healthy human. The class given is ADME, cell-free.
A short description of data set [22]: Drug concentration in healthy human plasma at 150 mg, iv QD measured after 12 hrs of third postdose by high-pressure liquid chromatography method. To be noted: read-out: Drug uptake.
In data set [23] the test system is Aspergillus fumigatus. As to the kind of experiment: Antimicrobial activity against germinated Aspergillus fumigatus conidia. The class given is functional. The following applies: read-out: MEC.
Data set [24] can be described thus: Drug concentration in Alveolar macrophage cells of healthy human at 150 mg, iv […] measured after 4 hrs of third postdose by urea dilution method. To be noted: read-out: Drug uptake. It counts as ADME, organism-based. The gist of the method:
as §3

Numbered stars: 1 amine (or outer) side, 2 acyl side, 3 side chain; on linkers, the order of the positions; unused ones are H or OH. Bridge positions count the residues as written; N and C are the ends. Square brackets hold non-standard residues; d marks the D form. Peptide text beside a SMILES is read from it. * marks the point of attachment. hTyr(3S-OH,4S-OH,3'-OSO3H) = N[C@H](C(=O)O)[C@H](O)[C@@H](O)c1ccc(O)c(OS(=O)(=O)O)c1; Orn(4R-OH,5R-OH) = O=C([C@H](C[C@@H](O)[C@@H](O)N[*:3])N[*:1])[*:2]; Pro(3S-OH,4S-Me) = C[C@H]1CN[C@H](C(=O)O)[C@H]1O; X1 = CCCCCOc1ccc(-c2cc(-c3ccc(C(=O)*)cc3)no2)cc1; Gln(3R-OH) = NC(=O)C[C@@H](O)[C@H](N)C(=O)O; Hyp = O=C(O)[C@@H]1C[C@@H](O)CN1

For the molecule `CCCCCOc1ccc(-c2cc(-c3ccc(C(=O)N[C@H]4C[C@@H](O)[C@@H](O)NC(=O)[C@@H]5[C@@H](O)[C@@H](C)CN5C(=O)[C@H]([C@H](O)CC(N)=O)NC(=O)[C@H]([C@H](O)[C@@H](O)c5ccc(O)c(OS(=O)(=O)O)c5)NC(=O)[C@@H]5C[C@@H](O)CN5C(=O)[C@H]([C@@H](C)O)NC4=O)cc3)no2)cc1` [MICAFUNGIN] (X1-[Orn(4R-OH,5R-OH)]T[Hyp][hTyr(3S-OH,4S-OH,3'-OSO3H)][Gln(3R-OH)][Pro(3S-OH,4S-Me)]; lactam 1-C), the figures for the minimal effective concentration with Aspergillus fumigatus [1] and with Aspergillus fumigatus [23] were 0.06 µg/mL and 0.25 µg/mL, respectively. For the same molecule, the half-life in data set [2] is 14.7 h. In addition, the peak level in data set [3] (Cmax) was 19100 ng/mL. Besides, the AUC at 24 h in data set [4] was 220 µg·h/mL; in [11], 234 µg·h/mL; in [14], 10.2 µg·h/mL. The molecule further gave a Vd in data set [5] of 15 L. In addition, the concentration at 4 h in [6] came to 520 ng/mL; in data set [17], 14800 ng/mL; in data set [24] it was 10400 ng/mL. Besides, the results for the Kp in data set [7] and in [15] were 5 and 106, respectively. Further, the concentration at 12 h was 8400 ng/mL in [8], 440 ng/mL in data set [18] and 7400 ng/mL in data set [22]. The clearance in [9] is 11.7 mL/min. Moreover, the Ratio in data set [10] was 10. Moreover, in the data set with Plasma [12], the Cp is 4280 ng/mL. Moreover, the concentration at 24 h was 430 ng/mL in data set [13], 14600 ng/mL in data set [16], 4670 ng/mL in [19] and 4800 ng/mL in data set [20]. Moreover, the PPB in the data set with Plasma [21] is 99%.
